Experimental data: ChEMBL document CHEMBL1147809, “Tumor-cell-targeted methionine-enkephalin analogues containing unnatural amino acids: design, synthesis, and in vitro antitumor activity” (2006)

Tests used:
Type in all cases: functional
[1] = system: MCF7; experiment: Antiproliferative activity against human MCF7 cell line at 10 uM relative to control
Procedure, shortened: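 MTT assay on monolayer cells grown in DMEM with 10% FBS, 2 mM glutamine, penicillin and streptomycin, at 37 °C in 5% CO2. Cells were plated at 2 × 10^4 cells/mL on day 0. After 24 h the medium was replaced with fresh medium containing compound (working dilutions in PBS from 10% DMSO/water stock), then incubated 72 h. Percent growth inhibition was calculated against untreated cells after blank subtraction. Values are means of three experiments run in triplicate.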

[2] = system: HBL; experiment: Antiproliferative activity against human HBL cell line at 1000 uM relative to control
Procedure, shortened: (§1)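 Cells from ATCC grown as monolayers in DMEM with 10% FBS, 2 mM glutamine, penicillin/streptomycin, 37 °C, 5% CO2. Seeded at 2 × 10^4 cells/mL, and after 24 h the medium was replaced with fresh medium containing compound (water/10% DMSO stock, PBS working dilutions 10^-3 to 10^-6 M). Exposure was 72 h, then MTT read-out. Growth % = (A_peptide − A_blank)/(A_control − A_blank) × 100, with inhibition taken relative to untreated cells. Values are means of three experiments run in triplicate.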

[3] = system: Caco-2; experiment: Antiproliferative activity against human Caco-2 cell line at 10 uM relative to control; procedure, shortened: as §1
[4] = system: SW-620; experiment: Antiproliferative activity against human SW620 cell line at 1000 uM relative to control; procedure, shortened: as §1
[5] = system: MCF7; experiment: Antiproliferative activity against human MCF7 cell line at 1000 uM relative to control; procedure, shortened: as §1
[6] = system: HEp-2; experiment: Antiproliferative activity against human HEp2 cell line at 1 uM relative to control; procedure, shortened: as §1
[7] = system: Caco-2; experiment: Antiproliferative activity against human Caco-2 cell line at 1000 uM relative to control; procedure, shortened: as §1
[8] = system: HBL; experiment: Antiproliferative activity against human HBL cell line at 1 uM relative to control; procedure, shortened: as §1
[9] = system: MCF7; experiment: Antiproliferative activity against human MCF7 cell line at 100 uM relative to control; procedure, shortened: as §1
[10] = system: SW-620; experiment: Antiproliferative activity against human SW620 cell line at 100 uM relative to control; procedure, shortened: as §1
[11] = system: HT-29; experiment: Antiproliferative activity against human HT29 cell line at 1000 uM relative to control; procedure, shortened: as §1
[12] = system: SW-620; experiment: Antiproliferative activity against human SW620 cell line at 1 uM relative to control; procedure, shortened: as §1
[13] = system: HBL; experiment: Antiproliferative activity against human HBL cell line at 10 uM relative to control; procedure, shortened: as §1
[14] = system: HT-29; experiment: Antiproliferative activity against human HT29 cell line at 10 uM relative to control; procedure, shortened: as §1
[15] = system: HBL; experiment: Antiproliferative activity against human HBL cell line at 100 uM relative to control; procedure, shortened: as §1
[16] = system: HT-29; experiment: Antiproliferative activity against human HT29 cell line at 1 uM relative to control; procedure, shortened: as §1
[17] = system: SW-620; experiment: Antiproliferative activity against human SW620 cell line at 10 uM relative to control; procedure, shortened: as §1
[18] = system: HEp-2; experiment: Antiproliferative activity against human HEp2 cell line at 1000 uM relative to control; procedure, shortened: as §1
[19] = system: HeLa; experiment: Antiproliferative activity against human HeLa cell line at 1 uM relative to control; procedure, shortened: as §1
[20] = system: HeLa; experiment: Antiproliferative activity against human HeLa cell line at 100 uM relative to control; procedure, shortened: as §1
[21] = system: Caco-2; experiment: Antiproliferative activity against human Caco-2 cell line at 1 uM relative to control; procedure, shortened: as §1
[22] = system: HeLa; experiment: Antiproliferative activity against human HeLa cell line at 10 uM relative to control; procedure, shortened: as §1
[23] = system: HT-29; experiment: Antiproliferative activity against human HT29 cell line at 100 uM relative to control; procedure, shortened: as §1
[24] = system: MCF7; experiment: Antiproliferative activity against human MCF7 cell line at 1 uM relative to control; procedure, shortened: as §1
[25] = system: HEp-2; experiment: Antiproliferative activity against human HEp2 cell line at 100 uM relative to control; procedure, shortened: as §1
[26] = system: HeLa; experiment: Antiproliferative activity against human HeLa cell line at 1000 uM relative to control; procedure, shortened: as §1
[27] = system: Caco-2; experiment: Antiproliferative activity against human Caco-2 cell line at 100 uM relative to control; procedure, shortened: as §1
[28] = system: HEp-2; experiment: Antiproliferative activity against human HEp2 cell line at 10 uM relative to control; procedure, shortened: as §1

| SMILES | inhibition at 10 µM [1] [%] | inhibition at 1000 µM [2] [%] | inhibition at 10 µM [3] [%] | inhibition at 1000 µM [4] [%] | inhibition at 1000 µM [5] [%] | inhibition at 1 µM [6] [%] | inhibition at 1000 µM [7] [%] | inhibition at 1 µM [8] [%] | inhibition at 100 µM [9] [%] | inhibition at 100 µM [10] [%] | inhibition at 1000 µM [11] [%] | inhibition at 1 µM [12] [%] | inhibition at 10 µM [13] [%] | inhibition at 10 µM [14] [%] | inhibition at 100 µM [15] [%] | inhibition at 1 µM [16] [%] | inhibition at 10 µM [17] [%] | inhibition at 1000 µM [18] [%] | inhibition at 1 µM [19] [%] | inhibition at 100 µM [20] [%] | further results |
| --- | --- | --- | --- | --- | --- | --- | --- | --- | --- | --- | --- | --- | --- | --- | --- | --- | --- | --- | --- | --- | --- |
| CSCC[C@H](NC(=O)[C@H](Cc1ccccc1)NC(=O)CNC(=O)CNC(=O)[C@@H](N)Cc1ccc(O)cc1)C(=O)O | 4.1 | 10.8 | 6.4 | 19.1 | 15.4 | 5.2 | 3.2 | 0.4 | 7.6 | 15.3 | 19.3 | 18.9 | 1 | 15.9 | 4.5 | 14 | 12.7 | 3.3 | 2.3 | 12 | inhibition at 1 µM [21]: 4.2%; inhibition at 10 µM [22]: 11.4%; inhibition at 100 µM [23]: 16.1%; inhibition at 1 µM [24]: 3.6%; inhibition at 100 µM [25]: 2.4%; inhibition at 1000 µM [26]: 22.3%; inhibition at 100 µM [27]: 8.4%; inhibition at 10 µM [28]: 4.5% |
| N[C@@H](Cc1ccc(O)cc1)C(=O)N[C@@H](C(=O)O)C1C2CC3CC(C2)CC1C3 (stereo partly specified) | 2.6 | 7.3 | 21.4 | 18.7 | 18.7 | 8.5 | 16 | 3 | 7.7 | 9.4 | 21.8 | 10.7 | 4.7 | 8.3 | 2.7 | 0.7 | 10 | 16.2 | 7.2 | 11 | inhibition at 1 µM [21]: 22.2%; inhibition at 10 µM [22]: 17.1%; inhibition at 100 µM [23]: 10.5%; inhibition at 1 µM [24]: 1.6%; inhibition at 100 µM [25]: 1.9%; inhibition at 1000 µM [26]: 20.5%; inhibition at 100 µM [27]: 17.5%; inhibition at 10 µM [28]: 4.9% |
